# An excerpt weighted towards active compounds, which were near 3.7% of everything screened.
# b-catenin transl: modulators of beta-catenin nuclear translocation | HeLa beta-catenin nuclear translocation, immunofluorescence imaging | nuclear translocation activity, % at 5 µM | 0.3% of 190,000 active | AID 1665;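 active = nuclear translocation activity above 50% at 5 µM, with a well cell count of 50 or more; inconclusive = wells under 50 cells across six images, flagged as toxic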;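 also: per-cell ratio of nuclear to cytoplasmic median beta-catenin stain intensity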
#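 Read-out: Nuclear/cytoplasmic beta-catenin signal ratio, % activation | Assay system: Human HeLa cell line | Times: 24 h compound exposure at 37°C, 5% CO2 | Signal: Fluorescence imaging of beta-catenin antibody stain plus DAPI | Dosing: 5 µM primary, 0.02–20 µM confirmation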
# ROMK mod: human ROMK K+ channel modulation, primary screen. Tet-inducible ROMK, thallium flux fluorescence; actives lie on both sides. B-score at 10 µM. 2% of 130,000 active;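 active = signal ratio slope over the read window, or its plate-corrected B-score, at least 3 SD from the plate mean, either direction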;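 also: B-score of the F/F0 ratio slope over 7 to 12 s after thallium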
# MT stabilize HCS: stabilizes microtubules in HeLa cells | 0.83% of 200,000 active | HeLa tubulin immunostaining HCS, 24 h; share of cells brighter than vehicle mean+2SD | % tubulin-high responders, % at 10 µM;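 active = plate Z-score above 3 for both tubulin-high and condensed-nucleus cell shares, with cell loss under 80%, at 10 µM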;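 also: anti alpha tubulin signal scored within the nucleus-defined area of each cell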
# KCC2 mod: modulators of human KCC2 chloride dependent transport. Q9H2X9. KCC2 cells, thallium flux FluoZin-2 fluorescence. B-score of Tl+ flux slope (higher = more flux/activation; lower = inhibition) at 10 µM. 2.2% of 190,000 active. AID 1456;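 active = thallium flux slope and its plate-corrected score both differing from the plate sample mean at a set confidence after two filtering rounds, in either direction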;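 also: slope of fluorescence scaled to starting intensity during 10 to 20 s after thallium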
# Target sequence (Q9H2X9 whole entry, looked up): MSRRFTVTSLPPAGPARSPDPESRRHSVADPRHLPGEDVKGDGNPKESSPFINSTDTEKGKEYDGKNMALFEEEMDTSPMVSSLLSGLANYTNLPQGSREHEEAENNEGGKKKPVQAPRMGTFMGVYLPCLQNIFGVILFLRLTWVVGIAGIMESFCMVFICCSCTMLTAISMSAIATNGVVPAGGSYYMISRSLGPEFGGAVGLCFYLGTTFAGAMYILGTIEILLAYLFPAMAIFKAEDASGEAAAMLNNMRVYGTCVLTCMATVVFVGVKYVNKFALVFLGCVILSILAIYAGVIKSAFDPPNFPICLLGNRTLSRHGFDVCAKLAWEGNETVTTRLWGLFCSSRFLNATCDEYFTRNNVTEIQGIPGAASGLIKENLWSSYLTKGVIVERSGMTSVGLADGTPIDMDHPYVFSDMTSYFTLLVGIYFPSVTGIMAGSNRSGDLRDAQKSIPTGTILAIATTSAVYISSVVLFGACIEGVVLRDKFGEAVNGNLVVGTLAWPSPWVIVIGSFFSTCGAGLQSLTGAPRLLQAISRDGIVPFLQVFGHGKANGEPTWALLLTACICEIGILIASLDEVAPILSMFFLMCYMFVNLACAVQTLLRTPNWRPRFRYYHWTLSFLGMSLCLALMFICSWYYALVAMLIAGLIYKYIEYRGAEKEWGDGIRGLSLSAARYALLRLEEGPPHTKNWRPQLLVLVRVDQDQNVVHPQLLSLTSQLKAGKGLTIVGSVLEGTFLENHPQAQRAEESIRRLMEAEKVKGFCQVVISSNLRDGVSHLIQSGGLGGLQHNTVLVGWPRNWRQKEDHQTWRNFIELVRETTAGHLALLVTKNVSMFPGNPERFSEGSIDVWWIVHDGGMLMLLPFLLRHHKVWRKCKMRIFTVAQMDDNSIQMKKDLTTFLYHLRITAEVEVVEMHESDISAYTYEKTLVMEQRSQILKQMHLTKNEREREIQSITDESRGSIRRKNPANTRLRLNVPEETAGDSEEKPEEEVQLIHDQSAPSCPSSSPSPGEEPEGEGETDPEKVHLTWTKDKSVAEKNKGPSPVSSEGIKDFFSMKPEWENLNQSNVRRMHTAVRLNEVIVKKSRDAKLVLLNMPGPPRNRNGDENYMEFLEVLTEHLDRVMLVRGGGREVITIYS
# DTT redox prof: compounds producing H2O2 with reducing agent – biochemical, NIH compound library profiling, artefact control for MLSCN library redox annotation, primary screen | activation, % at 10 µM | 0.03% of 200,000 active | DTT-dependent redox cycling H2O2, phenol red/HRP absorbance; 100% = 100 µM peroxide control, 0% = buffer;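 active = activation of at least 50% relative to the plate's high and low controls in the primary single-dose screen; inactive = activation below 50%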;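 also: compound incubated with DTT at 0.8 mM final as the reducing agent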
# KCC2 secondary: confirmation of human KCC2 transport modulators; shares compounds with KCC2 mod; 15% of 3,700 active; normalised thallium flux (F/F0 slope) at 10 µM; AID 1713; HEK293-KCC2, thallium flux, FluoZin2 fluorescence; hits give high values;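 active = thallium flux slope above the same plate's solvent-only control mean plus 3 SD; inconclusive = the two replicate wells disagree; inactive = no significant difference from solvent-only control wells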
# KCC2 bumet counter: thallium flux despite bumetanide block in KCC2 cells, secondary assay 3. shares compounds with KCC2 mod. HEK293-KCC2 + bumetanide/ouabain, thallium flux FluoZin2; hits give high values. normalized thallium flux at 10 µM. 49% of 3,700 active;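 active = thallium entry rate above the same plate's blocked-transporter control wells by more than 3 SD; inconclusive = the two repeat wells disagree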;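 also: raw slope of fluorescence over initial fluorescence between 10 and 20 s after thallium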
# KCC2 secondary2: KCC2 (human) modulation, second secondary assay. normalized thallium flux at 10 µM. 23% of 3,700 active. AID 1715. shares compounds with KCC2 mod. HEK293-KCC2, thallium flux FluoZin2 fluorescence; actives lie on both sides; F/F0 rise rate, 10–20 s post-thallium;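 active = thallium flux slope more than 3 SD above or below the plate's solvent-only control mean, mostly below; inconclusive = the two repeat wells disagreed; inactive = no significant shift from solvent-only controls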
# HEK293 Tl flux: counter-screen for KCC2 modulators: effect in parental HEK293 cells. shares compounds with KCC2 mod. thallium flux FluoZin2, ouabain; baseline-ratio fluorescence slope, 10–20 s after thallium. thallium flux rate (normalised fluorescence) at 10 µM. 46% of 3,700 active;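 active = thallium flux rate significantly above the same plate's solvent-only control wells, beyond their mean plus 3 SD; inconclusive = the two replicate wells gave conflicting results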
# KCC2 retest ouab: KCC2 (human) modulation, ouabain retest; shares compounds with KCC2 mod; HEK293-KCC2, thallium flux FluoZin2 fluorescence; bidirectional: low = inhibitor, high = activator; raw Tl+ flux slope (below DMSO = inhibition, above = activation) at 10 µM; 48% of 3,700 active; AID 1717;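 active = thallium flux slope beyond 3 SD from same-plate DMSO control mean in most replicates, usually higher, sometimes lower; inconclusive = repeat tests gave conflicting results; inactive = no significant difference from controls in most replicates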;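 also: slope of initial-normalized fluorescence between seconds 10 and 20 after thallium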
# HEK counter2: counter-screen for KCC2 modulators: effect in parental HEK293 cells; AID 1718; 33% of 3,700 active; thallium flux FluoZin-2 fluorescence slope; shares compounds with KCC2 mod; thallium flux slope at 10 µM;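 active = thallium flux slope above the same plate's solvent-control mean plus 3 SD in both duplicate wells; inconclusive = duplicate wells that disagreed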;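 also: run without ouabain in cells lacking the KCC2 cotransporter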
# Hits are given with their value; n = inactive; u = inconclusive; x = not tested or not shown.
SMILES,b-catenin transl,ROMK mod,MT stabilize HCS,KCC2 mod,DTT redox prof,KCC2 secondary,KCC2 bumet counter,KCC2 secondary2,HEK293 Tl flux,KCC2 retest ouab,HEK counter2
Cc1oc2cc(O)cc(C)c2c(=O)c1-c1cnn(-c2ccccc2)c1,n,n,n,n,n,n,n,n,n,n,n
COc1ccc(Nc2nc(-c3ccc(OC)cc3)cs2)cc1,n,n,n,n,n,x,x,x,x,x,x
O=C(NCC1CCCO1)c1cc2c(=O)[nH]c3ccccc3c2s1 (configuration not stated),n,n,n,n,n,x,x,x,x,x,x
O=C(NCCN=C1NS(=O)(=O)c2ccccc21)c1ccncc1,x,n,n,7,n,n,n,n,u,n,n
S=C(Nc1ccccc1)Nc1nccs1,n,x,x,138,x,0.01,0.084,0.05,0.07,0.069,0.039
CSc1ncc(Cl)c(C(=O)Nc2nnc(SC/C=C/c3ccccc3)s2)n1,n,n,n,28,n,n,0.082,0.054,0.064,0.066,0.041
O=C1N(Cc2cccc(Cl)c2)C[C@@H]2C[C@@H](c3cccc4ncccc34)N3CCC[C@@]123,n,n,n,x,n,n,n,n,n,n,n
S=c1[nH]nc(-c2ccccn2)n1/N=C/c1ccccc1,n,n,n,n,n,x,x,x,x,x,x
O=C(C/C=N/OCc1c(Cl)cccc1Cl)c1ccc(Cl)cc1,n,x,n,n,n,x,x,x,x,x,x
COc1ccc(OC)c(N/C(C)=C/C(=O)c2ccc(Br)cc2)c1,n,x,n,n,n,x,x,x,x,x,x
CCCN1C=CC(=CC=C(C#N)C#N)C=C1,n,x,x,-7.81,x,0.00215,-0.00144,0.0233,u,0.00659,u
CC1Cc2ccccc2N1C(=O)CSc1nc(-c2ccco2)cc(C(F)(F)F)n1 (configuration not stated),n,n,n,x,n,n,n,n,n,n,n
CN(NS(=O)(=O)c1ccc(Cl)cc1)c1nc(C(F)(F)F)nc2ccccc12,n,x,n,-2.9,n,n,n,n,u,n,n
CS/C(=C/[N+](=O)[O-])Nc1cccc2c1C(C)CC2(C)C (configuration not stated),n,n,n,-5.09,n,n,u,n,n,0.014,n
C/C(=N\NC(=S)NCc1ccccc1)c1ccco1,n,n,n,13,n,n,0.019,n,u,0.029,n
COc1ccc2c(c1)O[C@@H](c1cccc(C(F)(F)F)c1)[C@H](O)C2=O,x,n,n,8.78,n,n,0.00931,n,0.0112,u,u
S=C(NCc1cccnc1)Nc1ccc(Oc2ccccc2)cc1,n,n,n,-3.89,n,n,n,0.0224,n,u,n
COc1cc(NS(=O)(=O)c2ccc(C)cc2)c2ncccc2c1,n,x,n,49,n,0.028,0.093,n,u,0.062,u
Nc1nnc(Cc2cccc(Br)c2)s1,n,n,x,n,x,x,x,x,x,x,x
COc1ccc(-n2c(SCC3OCCO3)nc3c(sc(=S)n3-c3ccccc3)c2=O)cc1OC,n,n,n,n,n,x,x,x,x,x,x
COC(=O)c1ccc2c(=O)n(Cc3ccco3)c(SCC(=O)Nc3ccc(C)c(Cl)c3)nc2c1,x,n,n,n,n,x,x,x,x,x,x
Cc1nc(NC(C)c2ccccc2)c2c3c(sc2n1)CCC3 (configuration not stated),x,n,n,-6.3,n,n,n,n,n,n,n
C=CCSC1=N/C(=C\c2cc(OCC)c(OC(C)=O)c([N+](=O)[O-])c2)C(=O)S1,n,n,n,n,n,x,x,x,x,x,x
O=C(Nc1nc(-c2ccccn2)cs1)C1CC(=O)N(c2ccc3c(c2)OCCO3)C1 (configuration not stated),n,n,n,-3,n,n,n,n,n,0.018,0.011
Cc1cccc(/C=N/NC(=O)C(C)Nc2cccc3ccccc23)n1 (configuration not stated),n,n,n,x,n,n,n,n,n,n,n
SMILES,b-catenin transl,ROMK mod,MT stabilize HCS,KCC2 mod,DTT redox prof,KCC2 secondary,KCC2 bumet counter,KCC2 secondary2,HEK293 Tl flux,KCC2 retest ouab,HEK counter2
CCOC(=O)c1sc(C)c2c1NC(c1ccc(Cl)cc1)NC2=O (configuration not stated),n,x,n,x,n,x,x,x,x,x,x
Clc1ccc(-n2nnnc2-c2ccccc2)cc1,n,n,n,n,n,x,x,x,x,x,x
CCOC(=O)c1oc2ccccc2c1NC(=O)c1cccc(OC)c1,n,x,n,n,n,x,x,x,x,x,x
CCNc1nc(NC(C)(C)C)nc(N2CCCCC2)n1,n,n,n,n,n,x,x,x,x,x,x
Cc1ccc2c(c1)C1CN(C)CCC1N2Sc1ccccc1[N+](=O)[O-] (configuration not stated),n,x,x,n,x,x,x,x,x,x,x
S=c1[nH]nc(-c2ccco2)n1/N=C/c1ccccc1Cl,n,x,n,10,n,0.012,0.036,n,0.018,0.041,0.012
COC(=O)c1sc(NC(=S)NC(=O)c2ccccc2C)nc1C,n,n,n,92,n,0.05,0.15,0.042,0.1,0.088,0.033
O=C(CSc1nc2cc(Cl)ccc2s1)Nc1cccc(S(=O)(=O)N2CCOCC2)c1,n,n,n,3.1,n,n,0.015,n,u,0.026,u
Cc1ccc(C)c(N(C)C(=O)c2cc3c(=O)[nH]c4ccc(C)cc4c3s2)c1,n,n,x,n,x,x,x,x,x,x,x
O=C1c2oc3ccccc3c(=O)c2C(c2cccc(F)c2)N1CCCO (configuration not stated),n,n,n,6.7,n,n,u,n,u,n,n
Cn1c2ccccc2c(=O)c2c(=O)n(-c3ccc(F)cc3)c(-c3cccs3)nc21,n,x,x,n,x,x,x,x,x,x,x
CC1Cc2ccccc2N1CC(=O)Nc1ccc(S(=O)(=O)N(C)C)cc1 (configuration not stated),n,x,x,-3.9,x,n,n,n,n,n,u
CCCn1nnc(NC(=O)c2ccc3ccccc3c2)n1,n,n,n,n,n,x,x,x,x,x,x
CC(C)(C)c1cc(C(=O)NNC(=O)c2ccc(Cl)cc2)no1,n,x,x,94,x,0.037,0.1,0.05,0.057,u,0.026
Cc1cc(C[n+]2ncsc2N)c2ncccc2c1,n,x,x,n,x,x,x,x,x,x,x
c1cc2c(cc1-c1csc(NNC3=NCCCCC3)n1)OCCO2,n,x,n,3.6,n,n,n,n,n,n,n
Nc1c(C(=O)Nc2ccccc2)c2nc3ccccc3nc2n1-c1ccc(O)cc1,n,x,x,n,x,x,x,x,x,x,x
